According to ChEMBL document CHEMBL4145543, “Synthesis and pharmacological evaluation of 6,7-dimethoxy-1,2,3,4-tetrahydroisoquinoline derivatives as sigma-2 receptor ligands” (Eur J Med Chem, 2018):

How the values were obtained:
[1] = molecular target: T1, Sigma intracellular receptor 2 (Rattus norvegicus) (UniProt Q5U3Y7); assay: Displacement of [3H]DTG from sigma-2 receptor in Sprague-Dawley rat liver membranes at 1 uM after 120 mins in presence of (+)-pentazocine by microbeta scintillation counting method relative to control; assay type: cell membranes; settings: Membrane
T1 sequence (whole entry): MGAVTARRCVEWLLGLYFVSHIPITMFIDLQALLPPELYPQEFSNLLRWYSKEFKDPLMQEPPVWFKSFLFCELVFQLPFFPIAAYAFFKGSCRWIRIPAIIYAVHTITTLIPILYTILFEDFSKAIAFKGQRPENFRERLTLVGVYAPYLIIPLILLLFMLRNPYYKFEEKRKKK
In short: (§1)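 Single-point screen at 1 µM for displacement of [3H](+)-pentazocine (sigma-1, guinea pig brain membranes) or [3H]-DTG (sigma-2, rat liver membranes, with 100 nM (+)-pentazocine); 25 °C, pH 8.0 Tris buffer. Hits were defined as >50% displacement.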

[2] = molecular target: T2, Sigma intracellular receptor 2 (Rattus norvegicus, UniProt Q5U3Y7); assay: Displacement of [3H]DTG from sigma-2 receptor in Sprague-Dawley rat liver membranes after 120 mins in presence of (+)-pentazocine by microbeta scintillation counting method; assay type: cell membranes, Membrane
T2 sequence (Q5U3Y7 whole entry): T1 sequence (whole entry)

Huh-7 = assay: Cytotoxicity against human HuH7 cells after 48 hrs by CCK8 assay; assay type: functional, cell-based; settings: Huh-7, 48 h
In short: (§2)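 Exponentially growing Huh7 or KYSE-140 cells seeded at 4,000 cells/well, adhered overnight, then exposed to 6 concentrations for 48 h; DMSO vehicle control. CCK-8 added, 2 h at 37 °C in dark, absorbance at 450 nm. Viability as percent of control OD; IC50 by curve fitting, at least three experiments.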

KYSE-140 = assay: Cytotoxicity against human KYSE-140 cells after 48 hrs by CCK8 assay; assay type: functional, cell-based; settings: KYSE-140, 48 h; in short: as §2
[3] = molecular target: Sigma non-opioid intracellular receptor 1 (Cavia porcellus) (UniProt Q60492); assay: Displacement of [3H]-(+)-pentazocine from sigma-1 receptor in guinea pig brain membranes at 1 uM after 120 mins by microbeta scintillation counting method relative to control; assay type: cell membranes; settings: Membrane; in short: as §1
[4] = molecular target: Sigma non-opioid intracellular receptor 1 (Cavia porcellus, UniProt Q60492); assay: Displacement of [3H]-(+)-pentazocine from sigma-1 receptor in guinea pig brain membranes after 120 mins by microbeta scintillation counting method; assay type: cell membranes, Membrane
In short: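 Guinea pig brain membranes (frozen brains minus cerebellum; 300 µg) incubated with 6 nM [3H]-(+)-pentazocine stock (~42 Ci/mmol), 50 mM Tris-HCl pH 8.0, 25 °C, 120 min. Compounds from ethanol, 0.1-1000 nM, 10 points. Ice-cold 10 mM Tris stop, GF/B filtration, scintillation counting. Nonspecific defined with (+)-pentazocine or haloperidol (10 µM).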

[5] = Selectivity ratio of Ki for sigma-1 receptor in guinea pig brain membranes to Ki for sigma-2 receptor in Sprague-Dawley rat liver membranes; assay type: cell membranes
[6] = molecular target: Sigma non-opioid intracellular receptor 1 (Homo sapiens, UniProt Q99720); assay: Binding affinity to sigma-1 receptor (unknown origin)
[7] = molecular target: Sigma intracellular receptor 2 (Homo sapiens, UniProt Q5BJF2); assay: Binding affinity to sigma-2 receptor (unknown origin)
Sequence of Sigma intracellular receptor 2 (Homo sapiens, UniProt Q5BJF2) (Q5BJF2 whole entry): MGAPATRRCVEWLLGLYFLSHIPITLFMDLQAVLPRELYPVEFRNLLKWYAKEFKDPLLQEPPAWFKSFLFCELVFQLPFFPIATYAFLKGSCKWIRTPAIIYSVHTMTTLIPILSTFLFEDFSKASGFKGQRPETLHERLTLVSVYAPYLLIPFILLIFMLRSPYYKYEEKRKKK

Sequence of Sigma non-opioid intracellular receptor 1 (Homo sapiens, UniProt Q99720) (Q99720 whole entry): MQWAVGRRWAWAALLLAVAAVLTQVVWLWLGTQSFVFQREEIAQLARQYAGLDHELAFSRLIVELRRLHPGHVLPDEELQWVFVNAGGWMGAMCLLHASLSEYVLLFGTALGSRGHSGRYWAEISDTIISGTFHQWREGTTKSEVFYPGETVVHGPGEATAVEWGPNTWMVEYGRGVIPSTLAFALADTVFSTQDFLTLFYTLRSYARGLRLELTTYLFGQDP
Sequence of Sigma non-opioid intracellular receptor 1 (Cavia porcellus) (Q60492 whole entry): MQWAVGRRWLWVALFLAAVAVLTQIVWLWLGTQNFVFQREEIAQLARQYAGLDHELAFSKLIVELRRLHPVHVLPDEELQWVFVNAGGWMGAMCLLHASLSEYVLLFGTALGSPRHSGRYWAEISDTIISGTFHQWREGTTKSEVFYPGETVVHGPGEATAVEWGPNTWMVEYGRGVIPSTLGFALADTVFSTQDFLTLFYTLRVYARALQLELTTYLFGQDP
Sequence of Sigma non-opioid intracellular receptor 1 (Cavia porcellus, UniProt Q60492) (Q60492 whole entry): as above

| SMILES | inhibition [1] | Ki [2] | IC50 (Huh-7) | IC50 (KYSE-140) | inhibition [3] | Ki [4] | Ratio Ki [5] | Ki [6] | Ki [7] |
| --- | --- | --- | --- | --- | --- | --- | --- | --- | --- |
| COc1ccc(C(=O)CN2CCc3cc(OC)c(OC)cc3C2)c(OC)c1 | > 50% | 53.8 nM | > 100 nM | > 100 nM | > 50% | > 1000 nM | > 18 | – | – |
| COc1ccc(C(O)CCCCN2CCc3cc(OC)c(OC)cc3C2)c(OC)c1 (stereo unspecified) | > 50% | 6.2 nM | – | – | > 50% | > 1000 nM | > 161 | – | – |
| COc1ccc(C(O)CCN2CCc3cc(OC)c(OC)cc3C2)c(OC)c1 (stereo unspecified) | > 50% | 30.2 nM | 45900 nM | 26100 nM | > 50% | > 1000 nM | > 33 | – | – |
| COc1ccc(C(O)CCCCN2CCc3cc(OC)c(OC)cc3C2)c(C)c1 (stereo unspecified) | > 50% | 5.2 nM | 12500 nM | 14900 nM | > 50% | > 1000 nM | > 192 | – | – |
| COc1ccc(C)cc1NC(=O)OC1C[C@H]2CCC[C@H](C1)N2CCCCCCN (stereo partly specified) | – | – | – | – | – | – | – | 1420 nM | 5.19 nM |
| COc1ccc(C(=O)CCCCN2CCc3cc(OC)c(OC)cc3C2)c(OC)c1 | > 50% | 5.8 nM | > 100 nM | 88300 nM | > 50% | 32.9 nM | 5.6 | – | – |
| COc1cc2c(cc1OC)CN(CCn1cnc3cc(Cl)c([N+](=O)[O-])cc3c1=O)CC2 | > 50% | > 1000 nM | > 100 nM | > 100 nM | > 50% | > 1000 nM | – | – | – |
| COc1cc2c(cc1OC)CN(CCCCNC(=O)c1cc(I)cc(OC)c1OCC[18F])CC2 | – | – | – | – | – | – | – | 2150 nM | 0.26 nM |
| COc1cc2c(cc1OC)CN(CCCCn1cnc3cc(OC)c(OC)cc3c1=O)CC2 | > 50% | 43.8 nM | > 100 nM | > 100 nM | > 50% | > 1000 nM | > 22.8 | – | – |
| COc1ccc(C(O)CN2CCc3cc(OC)c(OC)cc3C2)c(OC)c1 (stereo unspecified) | > 50% | 62 nM | > 100 nM | > 100 nM | > 50% | > 1000 nM | > 16 | – | – |
| COc1cc2c(cc1OC)CN(CCCCn1cnc3cc(Cl)c([N+](=O)[O-])cc3c1=O)CC2 | > 50% | > 1000 nM | > 100 nM | > 100 nM | > 50% | > 1000 nM | – | – | – |
| COc1ccc(C(=O)CCN2CCc3cc(OC)c(OC)cc3C2)c(OC)c1 | > 50% | 68.1 nM | 75300 nM | > 100 nM | > 50% | > 1000 nM | > 14 | – | – |
| CCn1c(=O)n(C(=O)NC2C[C@@H]3CC[C@@H](C2)N3C)c2ccccc21 (stereo partly specified) | – | – | – | – | – | – | – | 6300 nM | 32 nM |
| COc1cc2c(cc1OC)CN(CCCn1cnc3cc(Cl)c([N+](=O)[O-])cc3c1=O)CC2 | > 50% | > 1000 nM | > 100 nM | > 100 nM | > 50% | > 1000 nM | – | – | – |
| COc1ccc(C(=O)CCN2CCc3cc(OC)c(OC)cc3C2)c(C)c1 | > 50% | 23.7 nM | 42800 nM | 60100 nM | > 50% | 13.3 nM | 0.5 | – | – |
| COc1cc2c(cc1OC)CN(CCCn1cnc3cc(OC)c(OC)cc3c1=O)CC2 | > 50% | 13.9 nM | > 100 nM | > 100 nM | > 50% | > 1000 nM | > 71.9 | – | – |
| COc1ccc(C(=O)CCCCN2CCc3cc(OC)c(OC)cc3C2)c(C)c1 | > 50% | 5.1 nM | > 100 nM | > 100 nM | > 50% | > 1000 nM | > 196 | – | – |
| COc1cc2c(cc1OC)CN(CCC(=O)c1c(C)c(OC)c(OC)c(OC)c1O)CC2 | > 50% | > 1000 nM | 81600 nM | 93700 nM | > 50% | > 1000 nM | – | – | – |
| c1ccc2c(c1)c1ccccc1n2CCCN1CCN(C2CCCCC2)CC1 | – | – | – | – | – | – | – | 3450 nM | 12.6 nM |
| COc1ccc(C(O)CCN2CCc3cc(OC)c(OC)cc3C2)c(C)c1 (stereo unspecified) | > 50% | 18.2 nM | > 100 nM | > 100 nM | > 50% | > 1000 nM | > 55 | – | – |
| CC[C@H]1C[C@@H]2C[C@H]3c4[nH]c5ccc(OC)cc5c4CCN(C2)[C@@H]13 | – | – | – | – | – | – | – | 9310 nM | 90.4 nM |
